Activity calls are given as the source filed them. The calls are words filed in the database; no cut-off is given here.
Legend:
[1] = tested on: Cryptococcus gattii species complex; assay: Antimicrobial activity against Cryptococcus gattii serotype B isolate NIH771 assessed as heteroresistant isolates at 2 ug/ml; format: functional, Cryptococcus bacillisporus
Method in brief: (§1)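 Population analysis: cells suspended in sterile saline at 1 × 10³ to 4 × 10³ CFU/ml and plated on plain YPD agar or YPD agar with various fluconazole concentrations. Plates incubated at 30°C for 72 h. The resistant subpopulation at each concentration is recorded as a percentage of the population.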

[2] = tested on: Cryptococcus gattii species complex; assay: Antimicrobial activity against Cryptococcus gattii serotype B isolate B5765 assessed as heteroresistant isolates at 2 ug/ml; format: functional, Cryptococcus bacillisporus; method in brief: as §1
[3] = tested on: Cryptococcus gattii species complex; assay: Antimicrobial activity against Cryptococcus gattii serotype B isolate NIH200 assessed as heteroresistant isolates at 4 ug/ml; format: functional, Cryptococcus bacillisporus; method in brief: as §1
[4] = tested on: Cryptococcus gattii species complex; assay: Antimicrobial activity against Cryptococcus gattii serotype B isolate NIH535 assessed as heteroresistant isolates at 4 ug/ml; format: functional, Cryptococcus bacillisporus; method in brief: as §1
[5] = tested on: Cryptococcus gattii species complex; assay: Antimicrobial activity against Cryptococcus gattii serotype B isolate B3939 assessed as heteroresistant isolates at 4 ug/ml; format: functional, Cryptococcus bacillisporus; method in brief: as §1
[6] = tested on: Cryptococcus gattii species complex; assay: Antimicrobial activity against Cryptococcus gattii serotype B isolate NIH771 assessed as heteroresistant isolates at 4 ug/ml; format: functional, Cryptococcus bacillisporus
Method in brief: (§2)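 Population analysis: saline cell suspensions (1 × 103 to 4 × 10^3 CFU/ml) plated on plain YPD agar or YPD agar with various fluconazole concentrations; growth recorded after 72 h at 30°C; percentage of resistant subpopulation at each drug level calculated relative to drug-free plate growth.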

[7] = tested on: Cryptococcus gattii species complex; assay: Antimicrobial activity against Cryptococcus gattii serotype B isolate B5765 assessed as heteroresistant isolates at 4 ug/ml; format: functional, Cryptococcus bacillisporus; method in brief: as §1
[8] = tested on: Cryptococcus gattii species complex; assay: Antimicrobial activity against Cryptococcus gattii serotype B isolate RAM002 assessed as heteroresistant isolates at 4 ug/ml; format: functional, Cryptococcus bacillisporus; method in brief: as §2
[9] = tested on: Cryptococcus bacillisporus; assay: Antimicrobial activity against Cryptococcus gattii serotype C isolate NIH191 assessed as heteroresistant isolates at 4 ug/ml; format: functional; method in brief: as §2
[10] = tested on: Cryptococcus gattii species complex; assay: Antimicrobial activity against Cryptococcus gattii serotype B isolate RB-33 assessed as concentration required for heteroresistance; format: functional, Cryptococcus bacillisporus
[11] = tested on: Cryptococcus gattii species complex; assay: Antimicrobial activity against Cryptococcus gattii serotype B isolate RAM-005 assessed as concentration required for heteroresistance; format: functional, Cryptococcus bacillisporus
[12] = tested on: Cryptococcus gattii species complex; assay: Antimicrobial activity against Cryptococcus gattii serotype B isolate B5765 assessed as concentration required for heteroresistance; format: functional, Cryptococcus bacillisporus
Method in brief: (§3)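 Fluconazole spot test: 10-fold serial dilutions of each single-colony-purified strain spotted on YPD agar alone and YPD agar with fluconazole at 4 to 128 μg/ml. The level of heteroresistance to fluconazole (LHF) is the lowest drug concentration at which minor resistant subpopulations emerge within the spot.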

[13] = tested on: Cryptococcus gattii species complex; assay: Antimicrobial activity against Cryptococcus gattii serotype B isolate B5788 assessed as concentration required for heteroresistance; format: functional, Cryptococcus bacillisporus; method in brief: as §3
[14] = tested on: Cryptococcus gattii species complex; assay: Antimicrobial activity against Cryptococcus gattii serotype C isolate NIH139 assessed as concentration required for heteroresistance; format: functional, Cryptococcus bacillisporus
[15] = tested on: Cryptococcus gattii species complex; assay: Antimicrobial activity against Cryptococcus gattii serotype C isolate NIH178 assessed as concentration required for heteroresistance; format: functional, Cryptococcus bacillisporus
[16] = tested on: Cryptococcus bacillisporus; assay: Antimicrobial activity against Cryptococcus gattii serotype C isolate NIH191 assessed as concentration required for heteroresistance; format: functional
[17] = tested on: Cryptococcus gattii species complex; assay: Antimicrobial activity against Cryptococcus gattii serotype C isolate H0058-1-78 assessed as concentration required for heteroresistance; format: functional, Cryptococcus bacillisporus
[18] = tested on: Cryptococcus gattii species complex; assay: Antimicrobial activity against Cryptococcus gattii serotype C isolate H0058-1-818 assessed as concentration required for heteroresistance; format: functional, Cryptococcus bacillisporus
[19] = tested on: Cryptococcus gattii species complex; assay: Antimicrobial activity against Cryptococcus gattii serotype B isolate NIH754 assessed as heteroresistant isolates at 2 ug/ml; format: functional, Cryptococcus bacillisporus; method in brief: as §1
[20] = tested on: Cryptococcus gattii species complex; assay: Antimicrobial activity against Cryptococcus gattii serotype B isolate NIH412 assessed as heteroresistant isolates at 2 ug/ml; format: functional, Cryptococcus bacillisporus; method in brief: as §1
[21] = tested on: Cryptococcus gattii species complex; assay: Antimicrobial activity against Cryptococcus gattii serotype B isolate NIH535 assessed as heteroresistant isolates at 2 ug/ml; format: functional, Cryptococcus bacillisporus; method in brief: as §1
[22] = tested on: Cryptococcus deuterogattii; assay: Antimicrobial activity against Cryptococcus gattii serotype B isolate NIH444 assessed as heteroresistant isolates at 2 ug/ml; format: functional, Cryptococcus bacillisporus; method in brief: as §1
[23] = tested on: Cryptococcus gattii species complex; assay: Antimicrobial activity against Cryptococcus gattii serotype B isolate NIH189 assessed as heteroresistant isolates at 2 ug/ml; format: functional, Cryptococcus bacillisporus; method in brief: as §1
[24] = tested on: Cryptococcus gattii species complex; assay: Antimicrobial activity against Cryptococcus gattii serotype B isolate NIH367 assessed as heteroresistant isolates at 2 ug/ml; format: functional, Cryptococcus bacillisporus; method in brief: as §1
[25] = tested on: Cryptococcus deuterogattii; assay: Antimicrobial activity against Cryptococcus gattii serotype B isolate NIH444 assessed as concentration required for heteroresistance; format: functional, Cryptococcus bacillisporus; method in brief: as §3
[26] = tested on: Cryptococcus gattii species complex; assay: Antimicrobial activity against Cryptococcus gattii serotype B isolate NIH535 assessed as concentration required for heteroresistance; format: functional, Cryptococcus bacillisporus; method in brief: as §3
[27] = tested on: Cryptococcus gattii species complex; assay: Antimicrobial activity against Cryptococcus gattii serotype B isolate NIH744 assessed as concentration required for heteroresistance; format: functional, Cryptococcus bacillisporus; method in brief: as §3
[28] = tested on: Cryptococcus gattii species complex; assay: Antimicrobial activity against Cryptococcus gattii serotype B isolate NIH771 assessed as concentration required for heteroresistance; format: functional, Cryptococcus bacillisporus; method in brief: as §3
[29] = tested on: Cryptococcus gattii species complex; assay: Antimicrobial activity against Cryptococcus gattii serotype B isolate RB-1 assessed as concentration required for heteroresistance; format: functional, Cryptococcus bacillisporus
[30] = tested on: Cryptococcus gattii species complex; assay: Antimicrobial activity against fluconazole-resistant Cryptococcus gattii serotype B isolate RAM15 at 256 ug/ml; format: functional, organism-based; conditions: Cryptococcus bacillisporus
[31] = tested on: Cryptococcus gattii species complex; assay: Antimicrobial activity against Cryptococcus gattii serotype B isolate NIH200 assessed as concentration required for heteroresistance; format: functional, Cryptococcus bacillisporus; method in brief: as §3
[32] = tested on: Cryptococcus gattii species complex; assay: Antimicrobial activity against Cryptococcus gattii serotype C isolate H0058-1-1941 assessed as heteroresistant isolates at 16 ug/ml; format: functional, Cryptococcus bacillisporus; method in brief: as §2
[33] = tested on: Cryptococcus deuterogattii; assay: Antimicrobial activity against Cryptococcus gattii serotype B isolate NIH444 assessed as heteroresistant isolates at 32 ug/ml; format: functional, Cryptococcus bacillisporus; method in brief: as §1
[34] = tested on: Cryptococcus gattii species complex; assay: Antimicrobial activity against Cryptococcus gattii serotype B isolate RAM15 assessed as heteroresistant isolates at 32 ug/ml; format: functional, Cryptococcus bacillisporus; method in brief: as §2
[35] = tested on: Cryptococcus gattii species complex; assay: Antimicrobial activity against Cryptococcus gattii serotype C isolate H0058-1-78 assessed as heteroresistant isolates at 32 ug/ml; format: functional, Cryptococcus bacillisporus; method in brief: as §2
[36] = tested on: Cryptococcus gattii species complex; assay: Antimicrobial activity against Cryptococcus gattii serotype C isolate H0058-1-818 assessed as heteroresistant isolates at 32 ug/ml; format: functional, Cryptococcus bacillisporus; method in brief: as §2
[37] = tested on: Cryptococcus gattii species complex; assay: Antimicrobial activity against Cryptococcus gattii serotype C isolate NIH298 assessed as heteroresistant isolates at 4 ug/ml; format: functional, Cryptococcus bacillisporus
Method in brief: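 Cell suspensions of 1 × 10^3 to 4 × 10^3 CFU/ml were made in sterile saline and plated on plain YPD agar or YPD agar with various fluconazole concentrations. Plates were incubated at 30°C for 72 h, and the percentage of resistant subpopulation emerging was recorded.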

[38] = tested on: Cryptococcus gattii species complex; assay: Antimicrobial activity against Cryptococcus gattii serotype C isolate H0058-1-1686 assessed as heteroresistant isolates at 4 ug/ml; format: functional, Cryptococcus bacillisporus; method in brief: as §2
[39] = tested on: Cryptococcus gattii species complex; assay: Antimicrobial activity against Cryptococcus gattii serotype B isolate NIH409 assessed as heteroresistant isolates at 8 ug/ml; format: functional, Cryptococcus bacillisporus; method in brief: as §1
[40] = tested on: Cryptococcus gattii species complex; assay: Antimicrobial activity against Cryptococcus gattii serotype B isolate B5763 assessed as heteroresistant isolates at 8 ug/ml; format: functional, Cryptococcus bacillisporus; method in brief: as §1
[41] = tested on: Cryptococcus gattii species complex; assay: Antimicrobial activity against Cryptococcus gattii serotype C isolate H0058-1-1941 assessed as heteroresistant isolates at 8 ug/ml; format: functional, Cryptococcus bacillisporus; method in brief: as §2
[42] = tested on: Cryptococcus gattii species complex; assay: Antimicrobial activity against Cryptococcus gattii serotype B isolate NIH189 assessed as heteroresistant isolates at 16 ug/ml; format: functional, Cryptococcus bacillisporus; method in brief: as §1
[43] = tested on: Cryptococcus gattii species complex; assay: Antimicrobial activity against Cryptococcus gattii serotype B isolate RAM15 assessed as heteroresistant isolates at 16 ug/ml; format: functional, Cryptococcus bacillisporus; method in brief: as §2
[44] = tested on: Cryptococcus gattii species complex; assay: Antimicrobial activity against Cryptococcus gattii serotype B isolate VPB572-058 assessed as heteroresistant isolates at 16 ug/ml; format: functional, Cryptococcus bacillisporus; method in brief: as §2

OC(Cn1cncn1)(Cn1cncn1)c1ccc(F)cc1F [FLUCONAZOLE]
Activity [1]: 100% | Activity [2]: 100% | Activity [3]: 0.1% | Activity [4]: 0.1% | Activity [5]: 100% | Activity [6]: 100% | Activity [7]: 100% | Activity [8]: 100% | Activity [9]: 100% | Activity [10]: 32 µg/mL | Activity [11]: 32 µg/mL | Activity [12]: 16 µg/mL | Activity [13]: 8 µg/mL | Activity [14]: 32 µg/mL | Activity [15]: 32 µg/mL | Activity [16]: 32 µg/mL | Activity [17]: 32 µg/mL | Activity [18]: 32 µg/mL | Activity [19]: 100% | Activity [20]: 100% | Activity [21]: 100% | Activity [22]: 100% | Activity [23]: 100% | Activity [24]: 100% | Activity [25]: 32 µg/mL | Activity [26]: 4 µg/mL | Activity [27]: 32 µg/mL | Activity [28]: 32 µg/mL | Activity [29]: 32 µg/mL | Activity [30]: inactive | Activity [31]: 4 µg/mL | Activity [32]: 100% | Activity [33]: 0.5% | Activity [34]: 10% | Activity [35]: 2.3% | Activity [36]: 16% | Activity [37]: 100% | Activity [38]: 100% | Activity [39]: 100% | Activity [40]: 0.03% | Activity [41]: 100% | Activity [42]: 0.7% | Activity [43]: 100% | Activity [44]: 100%
